Experimental data reported in ChEMBL document CHEMBL3046222, “Insecticidal activity of penitrems, including penitrem G, a new member of the family isolated from Penicillium crustosum” (2003).

Columns and labels:
Format in all cases: functional
[1] = system: Ceratitis capitata; test: Insecticidal activity against adult Ceratitis capitata assessed as eclosion rate at 10 ug/fly measured on 4 to 10 days relative to control
[2] = system: Oncopeltus fasciatus; test: Insecticidal activity against third-instar nymph stage of Oncopeltus fasciatus assessed as mortality at 20 ug/cm2 after 72 hr relative to control
In short: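 Nymphs were reared on sunflower seeds at 27 ± 1 °C, 50-60% RH and 16 h/8 h light/dark. Acute toxicity was scored as dead insects after 72 h of exposure. Controls received the same amount of acetone. Run in triplicate; values are means ± SE with significance at […].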

[3] = system: Ceratitis capitata; test: Insecticidal activity against adult Ceratitis capitata assessed as fecundity reduction at 10 ug/fly measured every 2 days for 10 days relative to control; design: scale not given: the % may be the effect or the level left
In short: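 Flies were anaesthetised on ice and dosed topically on the abdomen with 1 µL of acetone solution; controls received acetone alone. Eggs laid over 24 h were collected and counted every 2 days through the 10-day period. Female deaths were logged to give eggs/female/day, accumulated over 10 days. Six independent experiments, reported as means ± SE.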

[4] = system: Ceratitis capitata; test: Insecticidal activity against adult Ceratitis capitata assessed as fertility reduction at 10 ug/fly measured on 6 to 10 days relative to control; design: scale not given: the % may be the effect or the level left
In short: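 Flies were dosed topically with 1 µL of acetone solution after ice anaesthesia; controls received acetone. On days 6 and 10 after treatment, 30 eggs per experiment were picked at random and placed on plates coated with 0.03% agar. Plates were kept at 27 ± 2 °C, 50-60% RH and 16 h/8 h light/dark, and emerged larvae were counted 5 days after collection.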

[5] = system: Oncopeltus fasciatus; test: Insecticidal activity against third-instar nymph stage of Oncopeltus fasciatus assessed as nymph survival to reach adult instar stage at 20 to 500 ug/cm2 after 72 hr relative to control
In short: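 Insects were colony-reared at 27 ± 1 °C, 50-60% RH and 16 h/8 h photoperiod. After 72 h of exposure, surviving nymphs were moved to a 500 cm3 glass flask and held under standard conditions to follow development to the adult stage. Acetone-treated controls were run in parallel.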

[6] = system: Ceratitis capitata; test: Insecticidal activity against adult Ceratitis capitata assessed as mortality at 10 ug/fly measured every 24 hr for 10 days relative to control
In short: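 Adults 2-3 days old (5 males, 5 females per group) were anaesthetised on ice and dosed topically on the ventral abdomen with 1 µL of acetone dilution. Controls received 1 µL of acetone. Flies were held at 27 ± 1 °C, 50-60% RH and 16 h/8 h light/dark, with diet and water ad libitum. Mortality was scored every 24 h for 10 days. The assay was run on six occasions.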

C=C(C)[C@H]1O[C@H]2CC[C@@]3(C)[C@@](O)(CC[C@H]4[C@@H]5OC(C)(C)[C@H]6C[C@@H]7C(=C)Cc8c(Cl)cc9[nH]c(c5c9c8[C@@]76O)[C@@]43C)[C@@]23O[C@H]3[C@H]1O [PENITREM A]
Activity [1]: 0% | mortality at 20 µg/cm2 [2]: 31.1% | Activity [3]: 78.4% | Activity [4]: 100% | Survival [5]: 0% | mortality [6]: 59.7%

C=C1Cc2ccc3[nH]c4c5c3c2[C@H]2[C@@H]1C[C@@H]2C(C)(C)O[C@H]5[C@@H]1CC[C@@]2(O)[C@@]35O[C@@H]3[C@@H](O)[C@@H](C(=C)C)O[C@H]5CC[C@]2(C)[C@@]41C [PENITREM B]
Activity [1]: 0% | mortality at 20 µg/cm2 [2]: 6.6% | Activity [3]: 88% | Activity [4]: 100% | Survival [5]: 14.3% | mortality [6]: 50%

C=C1Cc2c(Cl)cc3[nH]c4c5c3c2[C@H]2[C@@H]1C[C@@H]2C(C)(C)O[C@H]5[C@@H]1CC[C@@]2(O)C3=C[C@@H](O)[C@@H](C(=C)C)O[C@H]3CC[C@]2(C)[C@@]41C [PENITREM C]
Activity [1]: 0% | mortality at 20 µg/cm2 [2]: 24.4% | Activity [3]: 94.9% | Activity [4]: 100% | Survival [5]: 29.5% | mortality [6]: 73.3%

C=C1Cc2ccc3[nH]c4c5c3c2[C@H]2[C@@H]1C[C@H]2C(C)(C)O[C@H]5[C@@H]1CC[C@@]2(O)C3=C[C@@H](O)[C@@H](C(=C)C)O[C@H]3CC[C@]2(C)[C@@]41C [PENITREM D]
Activity [1]: 42.8% | mortality at 20 µg/cm2 [2]: 11.1% | Activity [3]: 77.1% | Activity [4]: 52.5% | Survival [5]: 58.3% | mortality [6]: 41.7%

C=C1Cc2c(Cl)cc3[nH]c4c5c3c2[C@H]2[C@@H]1C[C@@H]2C(C)(C)O[C@H]5[C@@H]1CC[C@@]2(O)[C@@]35O[C@@H]3[C@@H](O)[C@@H](C(=C)C)O[C@H]5CC[C@]2(C)[C@@]41C [PENITREM F]
Activity [1]: 0% | mortality at 20 µg/cm2 [2]: 20.3% | Activity [3]: 100% | Activity [4]: 100% | Survival [5]: 9.5% | mortality [6]: 66.6%

C=C1Cc2ccc3[nH]c4c5c3c2[C@H]2[C@@H]1C[C@H]2C(C)(C)O[C@H]5[C@]1(O)CC[C@@]2(O)C3=C[C@@H](O)[C@@H](C(=C)C)O[C@H]3CC[C@]2(C)[C@@]41C [PENITREM G]
Activity [1]: 88.5% | mortality at 20 µg/cm2 [2]: 0% | Activity [3]: 7.2% | Activity [4]: 3.8% | Survival [5]: 100% | mortality [6]: 0%
